High-throughput results as filed in PubChem BioAssay.
Hits are enriched below; roughly 9.4% of the tested compounds scored in any of these assays.
Lmaj promast: Leishmania major promastigote growth inhibition. inhibition, % at 10 µM. AID 1063. Leishmania major promastigotes, resazurin fluorescence viability. 9% of 200,000 active; in the data active means inhibition above about 50%;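 further: promastigotes grown with compound for 44 hours at 28 °C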
Mdm2 MdmX PPI: human Mdm2/MdmX binding inhibition. SaOS-2 split-luciferase Mdm2/MdmX complementation, luminescence. inhibition, % at 8 µM. 3% of 330,000 active;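 active means inhibition of at least 50% at 8 µM in the primary screen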
T cruzi repl: T. cruzi replication inhibition | inhibition, % (test concentration not listed) | 1.4% of 300,000 active | T. cruzi beta-gal in NIH3T3, luminescence, 90 h | AID 1885;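 active means mean inhibition across valid replicates above about 55%, limit read from the data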;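 further: signal also drops with host cell toxicity which is not excluded here; 0% = plate median of DMSO wells and 100% = zero luminescence signal; higher percent means less beta-gal luminescence so fewer parasites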
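System – NIH/3T3 host cells with β-galactosidase reporter T. cruzi · Doses – single 50 nL compound addition per well in DMSO · Reagent – 5000 T. cruzi trypomastigotes/well · Medium – Low-serum DMEM with 2% FBS · Timing – ≥90 h infection period, 3 h prior cell attachment · Evaluation – parasite load inhibition, % · Technique – GalScreen luminescence, 60 min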
SKKanGAS inh: inhibitors of SKKanGAS S. pyogenes growth in kanamycin (SK-promoter or general growth effect). BacTiter-Glo, 6 h. inhibition, % at 7.5 µM. 1.3% of 300,000 active;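 active means mean replicate score, as percent of positive control median, at least 50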;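 further: strain carries kanamycin resistance gene driven by streptokinase promoter and grows in 40 µg/ml kanamycin; loss of luminescence reflects streptokinase promoter inhibition or plain growth inhibition; 0% = median of DMSO wells and 100% = positive control at its reference dose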
CSC inhib: blocks cancer stem cells; cancer stem cell-like cells viability, luminescence; AID 2717; 1.1% of 300,000 active; inhibition, % at 7.5 µM; in the data active means inhibition above about 75%; tested in HMLE shEcad cells
Beta cell apopt: blocks beta cell apoptosis; INS-1E cytokine-induced death, ATP luminescence, 48 h; percent of positive-control rescue, neutral wells zero; protection from apoptosis, % (no concentration beside the values); 0.8% of 300,000 active;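 active means Every replicate reaches about 75%, or at least half do and their mean reaches it too, limit read from the data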;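 further: 0% = cytokine-treated negative control wells and 100% = positive control rescue; higher means more ATP so stronger rescue from cytokine killing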
Mdm2 MdmX conf: human Mdm2/MdmX binding inhibition, confirmed; shares compounds with Mdm2 MdmX PPI; luminescent assay; inhibition, % at 8 µM; 55% of 10,000 active; AID 489028; in the data active means inhibition above about 40%
FLuc counter: full-length luciferase inhibition in Mdm2/MdmX counter-screen | shares compounds with Mdm2 MdmX PPI | SaOS-2 full-length luciferase counterscreen, luminescence | inhibition, % at 8 µM | 77% of 6,200 active | AID 504607;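 active means mean inhibition at 8 µM reaching about 37%, which flags the compound as non-specific, limit read from the data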;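 further: p53-null SaOS-2 cells with luciferase driven by a doxycycline-inducible promoter; compound on cells about two nights before reading with doxycycline added after day one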
* = called active by the depositor; u = inconclusive; x = not tested or not shown; + = active, no number.

SMILES	Lmaj promast	Mdm2 MdmX PPI	T cruzi repl	SKKanGAS inh	CSC inhib	Beta cell apopt	Mdm2 MdmX conf	FLuc counter
COc1ccccc1/C=N/NC(=O)CSc1cc(C)nc2ccccc12	13	39	15	x	-6	-3	x	x
CC(=O)NCCc1c[nH]c2ccc(OCC(O)CNC(C)(C)C)cc12 (stereo not given)	x	-4	-8	4	1	5	x	x
CCCn1c(N)c(C(=O)CSc2nc3ccccc3s2)c(=O)[nH]c1=O	2	82*	16	8	42	7	79*	49*
CCC(=O)c1ccc(OCC(=O)Nc2cc(S(=O)(=O)N3CCCCC3)ccc2N2CCN(CC)CC2)cc1	x	30	45	-3	-8	9	x	x
CN1CCN(S(=O)(=O)c2csc(C(N)=O)c2)CC1	x	3	-3	1	-9	-7	x	x
O=C(/C=C/c1cccs1)N1CCC2(CC1)Oc1ccc(Cl)cc1C(=O)C21CC(c2cccnc2)=NO1 (stereo not given)	x	67*	15	37	45	14	27	x
O=C(CCc1nc(-c2ccc(Cl)cc2)no1)NC1CCCCC1	x	37	0	-4	-3	-3	x	x
Cc1cc(NCCC(C)C)n2nc(C)c(-c3ccccc3)c2n1	8	9	42	-4	x	15	x	x
COc1cc(C(=S)N2CCN(c3cccc(Cl)c3)CC2)ccc1O	-3	55*	-7	0	-12	2	55*	51*
Cc1ccc(NC(=O)c2c(C(F)(F)F)nn(C)c2Cl)cc1C	-6	-4	-1	1	0	-4	x	x
Cc1ccccc1C(=O)N1CCC(C(=O)Nc2ccccc2N2CCCC2)CC1	x	10	-3	-3	-6	-5	x	x
COc1ccc(/C=N/Nc2nonc2N)cc1OC	2	51*	2	8	1	3	8	x
O=C(Nc1ccc(Cl)cc1)c1nc[nH]c1C(=O)NCCN(CCNC(=O)c1[nH]cnc1C(=O)Nc1ccc(Cl)cc1)CCNC(=O)c1[nH]cnc1C(=O)Nc1ccc(Cl)cc1	x	100*	x	x	101*	104*	98*	56*
O=C(Nc1ccc(F)cc1)Nc1nnc(-c2ccncc2)s1	27	69*	-28	-1	41	54	32	x
COCCNC(=O)C(=O)NNC(=O)CCc1ccccc1	-8	13	-8	-18	x	-4	x	x
Cc1cccc(NCc2ccc(O)c3ncccc23)c1	-4	77*	-10	-2	33	6	74*	43*
O=C(c1ccccc1)N1CCN(Cc2ccc3c(c2)OCO3)CC1	x	9	-22	-1	-1	-5	x	x
CCc1ccc(OC2=NS(=O)(=O)c3ccccc32)cc1	-3	x	-4	6	x	x	x	x
Cc1nc(N)c(C#N)c(-c2cccnc2)c1-c1ccccc1	x	56*	-11	-5	-3	-11	42*	56*
O=c1c(Cl)c(Cl)cnn1Cc1nnc(-c2ccccc2Br)o1	99*	100*	57*	16	x	x	100*	54*
Cn1c(N)c(C(=O)COC(=O)c2cc(-c3ccccc3)nc3ccccc23)c(=O)n(C)c1=O	x	66*	33	36	-7	27	29	60*
Cc1ccc2nc(N(CCCN(C)C)C(=O)c3ccc4ncsc4c3)sc2c1	x	12	49	2	-8	-4	x	x
Cc1cc(C)c2nc(NNC(=O)c3ccc(S(=O)(=O)N4CC(C)CC(C)C4)cc3)sc2c1 (stereo not given)	99*	84*	62*	82*	118*	106*	70*	23
CCN(CC)C(=O)[C@H]1C[C@H](CC(=O)NCc2ccc(OC)c(OC)c2)C(=O)N2CCc3c([nH]c4cc(-c5ccco5)ccc34)[C@]12C	x	25	x	x	x	x	x	x
COc1ccc(C2=NN(C(=O)CSc3nccn3C)C(c3ccco3)C2)cc1 (stereo not given)	x	-7	x	x	-9	3	x	x
SMILES	Lmaj promast	Mdm2 MdmX PPI	T cruzi repl	SKKanGAS inh	CSC inhib	Beta cell apopt	Mdm2 MdmX conf	FLuc counter
Fc1ccc(C2c3cccn3CCN2C(=S)Nc2cccc(F)c2)cc1 (stereo not given)	21	0	29	0	-3	-9	x	x
Cc1ccccc1C(=O)N1CCN(c2ccc(NC(=O)c3ccc([N+](=O)[O-])o3)cc2)CC1	x	72*	58*	19	91*	22	76*	90*
CC1(C)CC(=O)C=C(c2cccnc2)C1	x	5	-22	-2	-22	-8	x	x
COc1ccc2nc(NC(=O)C3CCN(S(=O)(=O)c4cccc5nsnc45)CC3)sc2c1	32	65*	x	x	38	x	66*	39*
Cc1cc(C(=O)OCC(=O)Nc2ccc(F)cc2[N+](=O)[O-])c2ccccc2n1	-3	52*	3	1	-13	3	51*	100*
CCn1c(C)nc2cc(C(=O)N/N=C/c3ccc(N4CCOCC4)cc3)ccc21	-9	23	-6	0	0	8	x	x
Cn1c(SCC(=O)Nc2ccccc2)nc2c([nH]c3ccccc32)c1=O	-4	67*	-21	-8	8	19	10	x
CCN(CCn1cccn1)Cc1nc(Cc2cccc(F)c2)no1	-4	-1	-7	-4	-19	-6	x	x
CCCOc1ccc(C(=O)NNC(=S)NC(=O)c2ccco2)cc1	x	51*	u	104*	34	20	40	52*
COc1ccc(Nc2oc(COc3ccc(C)cc3)nc2C#N)cc1	-4	59*	32	18	-5	1	74*	61*
CC(O)[C@H]1CNCCN1CCc1cccc(F)c1 (stereo not given in full)	x	14	-17	2	5	1	x	x
Cc1ccc(-c2nnn(CC(=O)Nc3ccc(S(=O)(=O)N4CCC(C)CC4)cc3)n2)cc1	-1	52*	32	8	-5	50	26	x
N#Cc1ccsc1NC(=O)CN1CCOCC1	x	5	-13	-4	-18	-1	x	x
CCC(=O)NC(c1ccc(C)cc1)c1ccc2cccnc2c1O (stereo not given)	x	79*	57*	71*	-2	6	86*	24
Cc1ccc(NC(=O)c2cc3ccccc3oc2=O)cc1S(=O)(=O)N(C)C	-7	89*	1	-5	-1	-10	94*	26
COc1ccc(N(C(C)=O)c2nc3ccccc3[nH]2)cc1	x	20	-12	12	-10	x	x	x
Cc1c(C(C)(C)O)[nH]c2ccc(C(F)(F)F)cc12	x	-1	0	11	-10	5	x	x
Cc1ccc(-c2csc3nc(C)n(N)c(=O)c23)cc1	-6	-19	-11	-6	3	0	x	x
COc1ccc(C(=O)Oc2c(OC)cc(C(=S)N3CCOCC3)cc2OC)cc1OC	x	29	-3	-6	-30	2	x	x
CCN1CCCC1CN(Cc1cc2ccc(C)cc2[nH]c1=O)C(=S)Nc1ccc(F)cc1 (stereo not given)	46	60*	27	-11	-6	5	35	63*
O=C(CN1C(=O)c2ccccc2S1(=O)=O)c1ccc(OC(F)F)cc1	x	50*	-12	-10	12	-3	72*	76*
CC1Cc2cc(/C=C3/SC(=S)NC3=O)ccc2O1 (stereo not given)	x	-44	-3	12	57	8	x	x
